From PubChem BioAssay
A selection: hits, their analogues and other compounds. The true share with any hit is near 4.6%.
GPR7 antagonist – blocks human GPR7 receptor signaling. P48145. GPR7-expressing cells, fluorescence antagonist assay. inhibition, % at 4.4 µM. actives 1.1% (n = 290,000). AID 1861; in the data active = inhibition above about 16%, passing the limit was not always enough;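 also: cells stimulated with the agonist NPW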
OX1R antag-1 – human HCRTR1 antagonism | inhibition, % at 5 µM | actives 0.43% (n = 330,000) | CHO/OX1R cells, Fluo-8 calcium fluorescence, orexin A | O43613;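 active = inhibition above its plate's threshold, mean inhibition of all tested compounds on the plate plus 3 SD, cut at about 37% in these data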
Target sequence (O43613 whole entry, looked up): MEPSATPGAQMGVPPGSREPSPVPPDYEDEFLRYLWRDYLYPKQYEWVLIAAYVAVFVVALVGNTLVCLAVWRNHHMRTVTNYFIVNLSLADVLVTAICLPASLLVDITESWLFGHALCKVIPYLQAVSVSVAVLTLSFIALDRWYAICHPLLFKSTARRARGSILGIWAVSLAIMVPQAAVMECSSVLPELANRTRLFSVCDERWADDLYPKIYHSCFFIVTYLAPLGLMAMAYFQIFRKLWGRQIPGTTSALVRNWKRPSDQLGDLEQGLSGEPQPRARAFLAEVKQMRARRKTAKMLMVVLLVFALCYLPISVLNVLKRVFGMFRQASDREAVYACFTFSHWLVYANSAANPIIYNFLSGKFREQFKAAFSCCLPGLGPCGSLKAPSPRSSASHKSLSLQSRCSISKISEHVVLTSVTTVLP
CHO parental Ca – signal in parental CHO cells, OX1R antagonist counter-screen | parental CHO-K1, ATP-induced calcium, Fluo-8 fluorescence | inhibition, % at 5.6 µM | actives 0.63% (n = 330,000) | AID 463079;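 active = inhibition above that plate's mean sample inhibition plus 3 SD, cut at about 26% in these data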
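Test system: parental CHO cells; detection: calcium-sensitive Fluo-8 fluorescence; evaluation: percent inhibition of calcium signal; also added: ATP as calcium-mobilizing challenge; repeats: one well per compound; control set: ATP-challenged DMSO wells low, unchallenged DMSO wells high; compound: single nominal dose of 5.6 µM per compound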
OX1R antag-2 – antagonists of human orexin 1 receptor (OX1R); O43613; OX1R-expressing cells, FRET antagonist read-out; inhibition, % at 6.6 µM; actives 1.8% (n = 330,000); in the data active = inhibition mostly above about 38%, no sharp cut-off; inactive = mostly below about 40%
TAAR1 antagonist – human TAAR1 antagonism | Q96RJ0 | CHO RD-HGA16 TAAR1, Fluo-8 calcium fluorescence, antagonist | inhibition, % at 3 µM | actives 1.5% (n = 360,000);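 active = inhibition above a per-plate cutoff, the mean inhibition of test compounds on that plate plus 3 SD, cut at about 49% in these data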
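Test system – hTAAR1-expressing CHO RD-HGA16 cells, Gα16-coupled · Also added – β-PEA at EC80 concentration, post-compound challenge · Compound – 3 µM, single point · Incubation – dye loading 75 min at 37 °C, then 30 min room temperature · Measured by – Fluo-8 intracellular calcium dye fluorescence, real-time kinetic reads · Benchmarks – vehicle and agonist controls · Replicates – singlicate, one well per test compound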
TAAR1 agonist – agonists of human TAAR1. AID 624467. activation, % at 3 µM. actives 0.99% (n = 360,000). Q96RJ0. CHO RD-HGA16 TAAR1, Fluo-8 calcium fluorescence; vehicle wells 0%, saturating PEA agonist 100%;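 active = activation above the mean activation of all test compounds in the run plus 3 SD, cut at about 38% in these data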
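System: CHO RD-HGA16 cells carrying human TAAR1 plus Gα16; Incubation: 17-24 h seeding, 75 min 37 °C dye, 30 min RT; Measured by: Fluo-8 fluorescence, 5 s baseline then 140 s kinetic read; Control set: DMSO and PEA EC100; Replication: single well for each compound.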
Numbers stand for hits; i = inactive; nt = not tested or not shown.

SMILES	GPR7 antagonist	OX1R antag-1	CHO parental Ca	OX1R antag-2	TAAR1 antagonist	TAAR1 agonist
CCCCc1ccc(NC(=O)c2ccc(N(C)S(C)(=O)=O)cc2)cc1	i	i	69	i	i	i
O=C(O)c1ccc(-c2nc(-c3ccccc3)cs2)cc1	i	i	i	i	i	i
O=c1[nH]cnc2scc(-c3ccc(-c4ccccc4)cc3)c12	i	i	i	i	50	i
O=C(N/N=C/C(Cl)=C/c1ccc([N+](=O)[O-])cc1)C(=O)Nc1cccc(C(=O)O)c1	i	i	i	66	i	i
COc1cccc(-n2c(C)cc(/C=C3\C(=N)N4N=C(CC(=O)N5CCOCC5)SC4=NC3=O)c2C)c1	i	i	i	i	i	i
CCOC(=O)COc1ccc2c3c(c(=O)oc2c1)CCCC3	i	i	i	i	i	i
COc1cc(/C=N\NC(=O)c2sc(N)nc2C)cc(OC)c1OC	i	i	i	i	i	i
Cc1nn(C)c(C)c1S(=O)(=O)N1CCC(CO)(CC2CCCCO2)CC1 (centres undefined)	i	i	i	i	i	i
COc1cc(CNCC(O)c2ccccc2)ccc1OCc1ccc(Cl)nc1 (centres undefined)	i	i	i	i	i	39
COc1ccc([N+](=O)[O-])c(S(=O)(=O)c2ccc(Cl)cc2)n1	i	i	46	i	i	i
O=[N+]([O-])c1cccnc1S(=O)(=O)c1ccccc1	i	i	i	i	i	i
NC(CCc1ccccc1)c1csc(NC(=O)Nc2cccc(Cl)c2)n1 (centres undefined)	nt	nt	nt	nt	i	39.0
COc1ccc(N(S(=O)(=O)c2ccccc2)S(=O)(=O)c2ccccc2)c(N)c1	nt	i	i	i	50.6	i
CN(C(=O)c1ccc(NC(=O)Cc2cccc(NC(=O)C3CCN(C(=O)C4CCCC4)CC3)c2)cc1)C1CCCC1	nt	i	i	i	i	i
COc1ccc(S(=O)(=O)Nc2ncccc2C)c2ccccc12	i	i	i	i	i	i
CNc1cccnc1C=NNC(N)=S	nt	nt	nt	nt	i	i
c1ccc2nc(-c3ccc(N4CCOCC4)cc3)ccc2c1	i	i	i	i	i	i
COc1ccccc1N(C)S(=O)(=O)c1ccc(C(=O)OCC(=O)N2CCCCCC2)cc1	i	i	i	i	i	i
O=C(NNc1c2ccccc2nc2ccccc12)C(O)c1ccccc1 (centres undefined)	i	i	i	71	i	i
O=C(NNS(=O)(=O)c1ccc2ccccc2c1)c1cc(-c2ccccn2)nc2ccccc12	i	i	i	i	i	i
O=C(NCCc1ccccc1)c1ccc(-n2cnnn2)cc1	18	i	i	i	i	i
O=C(c1ccco1)N1CCN(C(=O)N2CCCC2)CC1	i	i	i	i	i	i
O=C(NCCN1CCOCC1)/C(=C\c1ccccc1Cl)NC(=O)c1ccccc1	i	i	i	i	i	i
COc1ccccc1N1CCN(C(=O)c2cc3c(C)nc4ccccc4c3o2)CC1	i	i	i	i	54	i
COc1ccccc1NC(=O)COC(=O)CN1C(=O)C(=O)c2ccccc21	i	i	i	i	i	i
SMILES	GPR7 antagonist	OX1R antag-1	CHO parental Ca	OX1R antag-2	TAAR1 antagonist	TAAR1 agonist
COc1ccc(C(=O)Nc2cccc3cccnc23)cc1OC	i	i	i	49	i	i
COc1ccccc1N1CCN(S(=O)(=O)c2ccc(-n3cnnn3)cc2)CC1	i	i	i	i	i	i
COc1ccc([N+](=O)[O-])cc1N(CC(O)CN(C)C)S(=O)(=O)c1ccc(C)cc1 (centres undefined)	i	i	i	i	i	i
O=C(COC(=O)c1cc(=O)[nH]c(=O)[nH]1)Nc1cccc(S(=O)(=O)N2CCCCC2)c1	i	i	i	i	i	i
COc1ccc(-n2c(=O)/c(=C\c3cccs3)s/c2=C(/C#N)C(=O)N2CCN(C)CC2)cc1	i	i	i	i	i	i
COc1ccc(CCNc2nc(-c3cccnc3)nc3ccccc23)cc1OC	i	i	i	i	63	i
O=C(NCCc1ccc(Cl)cc1)c1ccc(CS(=O)Cc2ccc(Cl)cc2)o1 (centres undefined)	i	i	i	i	i	i
Nc1nc(CSC(=S)N2CCN(c3ccccc3)CC2)nc(Nc2ccc(F)cc2)n1	i	i	i	i	i	i
O=C(c1ccc(S(=O)(=O)NCc2ccco2)cc1)N1CCCC(C(F)(F)F)C1 (centres undefined)	nt	i	i	i	i	i
COCCNc1nc(-c2ccccc2)nc2ccccc12	i	i	i	46	i	i
COc1ccc(-c2nn(-c3ccccc3)cc2C=O)cc1[N+](=O)[O-]	i	i	i	i	49	i
CC(C)(C)OC(=O)NCCCCCc1cn([C@@H](CO)C(=O)NCCCCCCCCCCC(=O)N2CCN(C(=O)OC(C)(C)C)CC2)nn1	nt	74	96	71	87	i
N#Cc1ccsc1NC(=O)C1CCCN1S(=O)(=O)c1cccs1 (centres undefined)	nt	i	i	53	i	i
COC(C(=O)Nc1ccnn1C1CCN(Cc2cnn(C)c2)CC1)c1ccccc1 (centres undefined)	i	i	i	i	i	i
Cc1cc(F)ccc1S(=O)(=O)Nc1ccccc1C(=O)Nc1ccccc1-c1nc2ccccc2[nH]1	i	i	30.5	i	nt	nt
CCC(COC)Oc1cc(NCc2ccccc2)c2ncn(C(C)C)c2c1 (centres undefined)	nt	i	i	35	i	i
O=C(Nc1cccc2cccnc12)c1cccc2ccccc12	i	i	i	i	i	i
CCOC(=O)c1ccc(NC(=O)N2CCc3ccccc32)cc1	i	i	i	i	i	i
CCOC(=O)c1[nH]c(C)c(CN(C(C)=O)c2ccc(OCC)cc2)c1C	22	i	i	i	i	i
N#CC1=C(N)NC(SCc2ccc(F)cc2)=C(C#N)C12CCCCC2	i	i	i	i	53.6	i
CCOC(=O)C1CCN(C(=O)COc2cc(C)c(Br)cc2C)CC1	i	50.0	54.4	i	i	i
Cc1ccc(NC(=O)Cn2c(=O)oc3cc(S(=O)(=O)N4CCC(C)CC4)ccc32)cc1C	i	i	32	i	i	i
CCc1cccc(NS(=O)(=O)c2c(C)nc3sc(CC)nn3c2=O)c1	21	i	i	i	i	i
COc1ccccc1CC(=O)O/N=C(\N)c1ccccn1	i	i	i	i	i	i
COc1ccc(Cc2cc(NCc3ccccc3)c3ncn(C(C)C)c3c2)cc1	nt	i	i	i	i	38
CC(C)(O)C(=O)NN(C(=O)c1ccccc1)c1ccc2ccccc2c1	i	i	i	i	nt	nt
Cc1cc(=O)[nH]c(SCC(=O)Nc2ccc(F)cc2)c1C#N	i	i	i	i	i	i
